From ChEMBL document CHEMBL1687853, “Increased glycolytic ATP synthesis is associated with tafenoquine resistance in Leishmania major” (Antimicrob Agents Chemother, 2011)
The source made the active and inactive calls. The calls are words filed in the database; no cut-off is given here.

What was measured:
Leishmania major [1] = experiment: Resistant index, ratio of EC50 for tafenoquine-resistant promastigotes of Leishmania major R4 to EC50 for promastigotes of Leishmania major MHOM/JL/80/Friedlin; assay type: functional
Outline: (§1)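 L. major Friedlin promastigotes, wild type or TFQ-resistant R4, were grown at 28°C in modified RPMI 1640 with 20% heat-inactivated FBS. R4 was selected stepwise from 2.5 to 4 μM TFQ over 10 weeks and kept in 4 μM. Parasites were exposed to increasing drug concentrations for 72 h at 28°C and viability was read by MTT. EC50 is 50% growth inhibition; resistance index is the R4/WT EC50 ratio.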

Leishmania major [2] = experiment: Antileishmanial activity against tafenoquine-resistant promastigotes of Leishmania major R4 assessed as inhibition of parasite growth after 72 hrs by MTT assay; assay type: functional, organism-based; conditions: R4, 72 h; outline: as §1
Leishmania major [3] = experiment: Antileishmanial activity against wild type promastigotes of Leishmania major MHOM/JL/80/Friedlin assessed as inhibition of parasite growth after 72 hrs by MTT assay; assay type: functional, organism-based; outline: as §1
Leishmania major [4] = experiment: Induction of acidification in wild type promastigotes of Leishmania major MHOM/JL/80/Friedlin assessed as decrease of pH at 5 uM after 30 mins; assay type: functional, organism-based
Outline: (§2)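 Promastigotes were loaded with BCECF-AM (5 µg/ml) in pH 7.4 standard buffer for 30 min at 28°C and washed twice. Cells at 2 × 10^7/ml in culture medium then received 20 mM sodium azide or 5 µM TFQ for 1, 3, 5, 10 or 30 min. The ratio at excitation 490/440 nm, emission 535 nm, was converted to pHi with a nigericin calibration curve.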

Leishmania major [5] = experiment: Induction of acidification in tafenoquine-resistant promastigotes of Leishmania major R4 assessed as decrease of pH at 5 uM after 30 mins; assay type: functional, organism-based
Outline: (§3)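 R4 or revertant promastigotes (R4 grown 1 month drug-free) were loaded with BCECF-AM (5 μg/ml, 30 min, 28°C) and washed. Cells at 2 × 10^7/ml in culture medium then received 5 μM TFQ or 20 mM sodium azide for 1–30 min. pHi came from the 490/440 nm excitation ratio (emission 535 nm), calibrated with nigericin-treated cells at set pH values.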

Leishmania major [6] = experiment: Drug uptake in wild type promastigotes of Leishmania major MHOM/JL/80/Friedlin at 2 uM after 5 mins by spectrofluorometric technique; assay type: ADME, organism-based; conditions: in vivo
Leishmania major [7] = experiment: Drug uptake in promastigotes of tafenoquine-resistant promastigotes of Leishmania major R4 at 2.5 uM after 5 mins by spectrofluorometric technique; assay type: ADME, organism-based; conditions: in vivo
Leishmania major [8] = experiment: Drug uptake in promastigotes of tafenoquine-resistant promastigotes of Leishmania major revert R4 at 5 uM after 5 mins by spectrofluorometric technique; assay type: ADME, organism-based; conditions: in vivo
Leishmania major [9] = experiment: Drug uptake in wild type promastigotes of Leishmania major MHOM/JL/80/Friedlin assessed per mg of protein at 5 uM after 15 mins by spectrofluorometric technique; assay type: ADME, organism-based; conditions: in vivo, 0.25 h
Outline: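 L. major Friedlin promastigotes, grown 48 h at 28°C in RPMI 1640 with 20% iFBS, were used at 2 × 10^7/ml. Cells were exposed to 5 µM TFQ for 15 min at 28°C in culture medium, washed twice in PBS and lysed in 10% SDS, pH 4. Emission was read at 360–460 nm with excitation at 340 nm.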

Leishmania major [10] = experiment: Drug uptake in promastigotes of tafenoquine-resistant promastigotes of Leishmania major R4 assessed per mg of protein at 5 uM after 15 mins by spectrofluorometric technique; assay type: ADME, organism-based; conditions: in vivo, 0.25 h
Outline: (§4)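 Promastigotes at 2 × 10^7/ml were given 5 μM TFQ for 15 min at 28°C in culture medium, washed twice with PBS and lysed in 10% SDS, pH 4. TFQ was read fluorimetrically with excitation at 340 nm and emission at 360–460 nm. For the alkalinization condition, parasites were pretreated with 20 mM NH4Cl for 1 min and then given TFQ in the continued presence of NH4Cl for 15 min.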

Leishmania major [11] = experiment: Drug uptake in promastigotes of tafenoquine-resistant promastigotes of Leishmania major revert R4 assessed per mg of protein at 5 uM after 15 mins by spectrofluorometric technique; assay type: ADME, organism-based; conditions: in vivo, 0.25 h; outline: as §4
Leishmania major [12] = experiment: Effect on ATP synthesis in wild type promastigotes of Leishmania major MHOM/JL/80/Friedlin assessed as decrease of ATP level up to 20 uM after 60 mins by celltiter- glo luminescent assay; assay type: functional, organism-based
Outline: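 Promastigotes at 4 × 10^6/ml were held in culture medium with TFQ at 1, 2, 5, 10 or 20 µM for 60 min. Cells were mixed 1:1 with CellTiter-Glo and kept 10 min in the dark. Luminescence, proportional to ATP, was then read.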

Leishmania major [13] = experiment: Effect on ATP synthesis in tafenoquine-resistant promastigotes of Leishmania major R4 assessed as increase of ATP level at up to 20 uM after 60 mins by celltiter- glo luminescent assay; assay type: functional, organism-based
Outline: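 Promastigotes at 4 × 10^6/ml were incubated in culture medium with 1, 2, 5, 10 or 20 μM TFQ for 60 min. ATP was measured by CellTiter-Glo: an aliquot was mixed with an equal volume of reagent, held 10 min in the dark, and luminescence was read.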

Leishmania major [14] = experiment: Induction of acidification in tafenoquine-resistant promastigotes of Leishmania major revert R4 assessed as decrease of pH at 5 uM after 30 mins; assay type: functional, organism-based; outline: as §3
Leishmania major [15] = experiment: Induction of acidification in wild type promastigotes of Leishmania major MHOM/JL/80/Friedlin assessed as decrease of pH at 20 mM after 30 mins; assay type: functional, organism-based; outline: as §2
Leishmania major [16] = experiment: Induction of acidification in tafenoquine-resistant promastigotes of Leishmania major R4 assessed as decrease of pH at 20 mM after 30 mins; assay type: functional, organism-based; outline: as §3
Leishmania major [17] = experiment: Induction of acidification in tafenoquine-resistant promastigotes of Leishmania major revert R4 assessed as decrease of pH at 20 mM after 30 mins; assay type: functional, organism-based; outline: as §3
Leishmania major [18] = experiment: Drug uptake in wild type promastigotes of Leishmania major MHOM/JL/80/Friedlin assessed per mg of protein at 5 uM after 15 mins by spectrofluorometric technique in presence of ammonium chloride; conditions: in vivo, 0.25 h
Leishmania major [19] = experiment: Drug uptake in promastigotes of tafenoquine-resistant promastigotes of Leishmania major R4 assessed per mg of protein at 5 uM after 15 mins by spectrofluorometric technique in presence of ammonium chloride; conditions: in vitro, 0.25 h
Leishmania major [20] = experiment: Drug uptake in promastigotes of tafenoquine-resistant promastigotes of Leishmania major revert R4 assessed per mg of protein at 5 uM after 15 mins by spectrofluorometric technique in presence of ammonium chloride; conditions: in vitro, 0.25 h

CCN(CC)CCCCCCNc1cc(OC)cc2c(C)ccnc12.Cl.Cl
Ratio EC50 (Leishmania major [1]): 2
EC50 (Leishmania major [2]): 24.5 µM
EC50 (Leishmania major [3]): 12 µM

C[C@@H]1[C@H](O)[C@@H](C)/C=C/C=C/C=C/C=C/C=C/C=C/C=C/[C@H](O[C@@H]2O[C@H](C)[C@@H](O)[C@H](N)[C@@H]2O)C[C@@H]2O[C@](O)(C[C@@H](O)C[C@@H](O)[C@H](O)CC[C@@H](O)C[C@@H](O)CC(=O)O[C@H]1C)C[C@H](O)[C@H]2C(=O)O [AMPHOTERICIN B]
Ratio EC50 (Leishmania major [1]): 1.7
EC50 (Leishmania major [2]): 3.16 µM
EC50 (Leishmania major [3]): 1.87 µM

CCN(CC)CCCC(C)Nc1ccnc2cc(Cl)ccc12 (stereo not drawn) [CHLOROQUINE]
Ratio EC50 (Leishmania major [1]): 1.3
EC50 (Leishmania major [2]): 23.8 µM
EC50 (Leishmania major [3]): 18.8 µM

COc1cccc2c1C(=O)c1c(O)c3c(c(O)c1C2=O)C[C@@](O)(C(C)=O)C[C@@H]3O[C@H]1C[C@H](N)[C@H](O)[C@H](C)O1 [DAUNORUBICIN]
Ratio EC50 (Leishmania major [1]): 1.7
EC50 (Leishmania major [2]): 0.38 µM
EC50 (Leishmania major [3]): 0.22 µM

CC(=O)N1CCN(c2ccc(OCC3COC(Cn4ccnc4)(c4ccc(Cl)cc4Cl)O3)cc2)CC1 (stereo not drawn) [KETOCONAZOLE]
Ratio EC50 (Leishmania major [1]): 1.4
EC50 (Leishmania major [2]): 28.1 µM
EC50 (Leishmania major [3]): 20 µM

OC(c1cc(C(F)(F)F)nc2c(C(F)(F)F)cccc12)C1CCCCN1 (stereo not drawn) [MEFLOQUINE]
Ratio EC50 (Leishmania major [1]): 1.1
EC50 (Leishmania major [2]): 13.9 µM
EC50 (Leishmania major [3]): 12.5 µM

CCCCCCCCCCCCCCCCOP(=O)([O-])OCC[N+](C)(C)C [MILTEFOSINE]
Ratio EC50 (Leishmania major [1]): 1.5
EC50 (Leishmania major [2]): 25.7 µM
EC50 (Leishmania major [3]): 17.7 µM

NC[C@@H]1O[C@H](O[C@H]2[C@@H](O)[C@H](O[C@@H]3[C@@H](O)[C@H](N)C[C@H](N)[C@H]3O[C@H]3O[C@H](CO)[C@@H](O)[C@H](O)[C@H]3N)O[C@@H]2CO)[C@H](N)[C@@H](O)[C@@H]1O [PAROMOMYCIN]
Ratio EC50 (Leishmania major [1]): 1
EC50 (Leishmania major [2]): 3.98 µM
EC50 (Leishmania major [3]): 4.29 µM

N=C(N)c1ccc(OCCCCCOc2ccc(C(=N)N)cc2)cc1 [PENTAMIDINE]
Ratio EC50 (Leishmania major [1]): 1.8
EC50 (Leishmania major [2]): 0.45 µM
EC50 (Leishmania major [3]): 0.28 µM

COc1cc(NC(C)CCCN)c2ncccc2c1 (stereo not drawn) [PRIMAQUINE]
Ratio EC50 (Leishmania major [1]): 1.9
EC50 (Leishmania major [2]): 53 µM
EC50 (Leishmania major [3]): 27.7 µM

C=C[C@H]1CN2CC[C@H]1C[C@H]2[C@H](O)c1ccnc2ccc(OC)cc12 [QUININE]
Ratio EC50 (Leishmania major [1]): 1
EC50 (Leishmania major [2]): 9.53 µM
EC50 (Leishmania major [3]): 9.41 µM

COc1cc(C)c2c(Oc3cccc(C(F)(F)F)c3)c(OC)cc(NC(C)CCCN)c2n1 (stereo not drawn) [TAFENOQUINE]
Ratio EC50 (Leishmania major [1]): 2.5
EC50 (Leishmania major [2]): 5.49 µM
EC50 (Leishmania major [3]): 2.24 µM
Activity (Leishmania major [4]): Active
Activity (Leishmania major [5]): inactive
Drug uptake (Leishmania major [6]): Active
Drug uptake (Leishmania major [7]): Active
Drug uptake (Leishmania major [8]): Active
Drug uptake (Leishmania major [9]): 10775 a.u.
Drug uptake (Leishmania major [10]): 8809 a.u.
Drug uptake (Leishmania major [11]): 9657 a.u.
Activity (Leishmania major [12]): Active
Activity (Leishmania major [13]): Active
Activity (Leishmania major [14]): Active
Activity (Leishmania major [15]): Active
Activity (Leishmania major [16]): inactive
Activity (Leishmania major [17]): Active
Drug uptake (Leishmania major [18]): 7009 a.u.
Drug uptake (Leishmania major [19]): 8462 a.u.
Drug uptake (Leishmania major [20]): 8524 a.u.
